Most compounds without a hit are left out; they make up all but 12% or so of the library.
Arbovirus inh = arbovirus infection inhibition; inhibition, % at 10 µM; 200,000 compounds, 0.37% hits; arbovirus infection cell-based antiviral screen; in the data active means inhibition above about 30%
PKD1 kinase inh = inhibitors of human PKD1 kinase. PKD1 kinase fluorescence polarization assay. inhibition, % (concentration not given with the values). 200,000 compounds, 0.056% hits. AID 797
L major viab = reduces viability of Leishmania major promastigotes | resazurin fluorescence viability | inhibition, % at 10 µM | 200,000 compounds, 9% hits | AID 1063;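 further: promastigotes grown with compound for 44 hours at 28 °C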
Rad51 HR inh = blocks human Rad51 in homologous recombination; Q06609; hRad51 DNA strand exchange, fluorescence dequenching; inhibition, % at 10 µM; 200,000 compounds, 0.085% hits;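 active means inhibition above 40% at the single screening dose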
Target sequence (Q06609 whole entry, looked up): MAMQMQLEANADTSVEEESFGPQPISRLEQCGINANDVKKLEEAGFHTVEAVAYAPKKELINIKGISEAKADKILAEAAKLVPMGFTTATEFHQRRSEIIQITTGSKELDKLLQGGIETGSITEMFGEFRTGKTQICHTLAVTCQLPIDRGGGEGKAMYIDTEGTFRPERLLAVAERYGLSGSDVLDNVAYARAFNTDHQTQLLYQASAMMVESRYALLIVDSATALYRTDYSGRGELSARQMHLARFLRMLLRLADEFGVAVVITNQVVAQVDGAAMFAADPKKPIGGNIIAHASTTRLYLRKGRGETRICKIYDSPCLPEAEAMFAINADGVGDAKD
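System: hRad51 filaments on single-stranded DNA; reagent: Fluorescein- and BHQ1-tagged 47-mer duplex; compound dosing: one concentration, 10 µM final; timing: filaments 15 min 37 °C, then compound 30 min; measured by: fluorescein emission 520 nm, excitation 485 nm; benchmarks: per-plate controls and blanks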
CHOP inhibitor = blocks CHOP induction under ER stress; 220,000 compounds, 3.8% hits; inhibition, % at 10 µM; CHO-K1 CHOP-promoter luciferase, tunicamycin-induced, 15-18 h; AID 2732;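 active means compounds that reduced the stress-induced luciferase reporter signal by more than about 70% of percent inhibition, limit read from the data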
Wee1 stabilizer = blocks degradation of human Wee1 kinase. P30291. HeLa Luc-Wee1K328M stability, luciferase luminescence; 100% = proteasome inhibitor MG132 effect. reporter increase, % at 5 µM. 220,000 compounds, 1.2% hits. AID 1321;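 active means activation above the mean of all tested compounds plus 3 SD, set per screening run, cut at about 8.8% in these data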;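 further: cells exposed to compound for 20 h before luminescence read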
Large screens that a line does not name were inactive. Unless noted, no stated cut-off is given here; in the data, active means inhibition above about 50%; inactive means the rest.

Clc1ccc(CN=C(Nc2ccccc2)NC2CCCCC2)cc1	L major viab 95
O=C(c1ccc(Cl)cc1)N1CCC(O)(CSc2ccc(Cl)cc2)CC1	CHOP inhibitor 72
Cc1cc2nc(N=C(N)N)nc(C)c2cc1C	L major viab 100
O=C(NCc1ccccc1)C(c1ccccc1)N(Cc1ccc2c(c1)OCO2)C(=O)Cc1cccs1 (stereo unspecified)	L major viab 79
Cc1ccc(S(=O)(=O)N=Nc2c(O)[nH]c3ccccc23)cc1	none
Oc1ccc(/C=N/Nc2ncnc3c2ncn3Cc2ccccc2)cc1O	none
CC1CCCCC1NC(=O)COc1ccc(-n2cnnn2)cc1 (stereo unspecified)	none
CCCCOC(=O)/C(=C\c1ccc([N+](=O)[O-])o1)NC(=O)c1ccccc1	L major viab 83
Oc1ccc(/C=N/N2CCN(C3c4ccccc4-c4ccccc43)CC2)cc1	none (no result: Arbovirus inh, PKD1 kinase inh, L major viab)
OCCN1CCN(c2ncnc3sc(-c4ccccc4)cc23)CC1	none
O=C(CSCc1ccc(Cl)cc1)Nc1ccccc1C(=O)N1CCOCC1	none
N#CCc1ccc(NC(=O)/C=C/c2ccc([N+](=O)[O-])o2)cc1	L major viab 101, Wee1 stabilizer 9.3
O=C(c1ccc(Oc2cc(Cl)cc(Cl)c2)o1)N1CCCCC1	none (no result: Arbovirus inh, PKD1 kinase inh, L major viab)
CCN(c1ccccc1)S(=O)(=O)c1ccc(Cl)c(C(=O)NCC2CCCO2)c1 (stereo unspecified)	none (no result: Rad51 HR inh)
CCS(=O)(=O)N1Cc2ccccc2CC1C(=O)Nc1ccccc1OC (stereo unspecified)	none (no result: Arbovirus inh, PKD1 kinase inh, L major viab)
COc1ccc(O)c(C=Nc2cc(NC(C)=O)c(Cl)cc2Cl)c1	L major viab 64.3
COc1cccc(-n2c(SCC(=O)N3CCCCC3)nc3c([nH]c4ccccc43)c2=O)c1	CHOP inhibitor 71 (no result: Rad51 HR inh)
CN(C)CCCNC(=O)c1cc2sc3ccccc3c2s1	L major viab 92
C/C(=N\NC(=O)CNc1ccccc1)c1ccccc1	none
O=C(Nc1ccc2c(c1)CCC2)c1ccccc1	none
Cc1cccc(OCCCC(=O)Nc2ccc(S(N)(=O)=O)cc2)c1	none
CC(=O)c1ccccc1OC(=O)c1ccc([N+](=O)[O-])o1	none (no result: Arbovirus inh, PKD1 kinase inh, L major viab)
Cc1c(/C=N/NC(=O)CNc2ccccc2)c2ccccn2c1C(=O)c1ccncc1	L major viab 100
COc1ccc(-c2csc(C)n2)cc1OC	none
CC(NC(=O)COc1ccccc1-c1ccccc1)c1ccccc1 (stereo unspecified)	CHOP inhibitor 77
CCC(C(=O)Nc1cc(C(=O)Nc2cc(C)ccn2)ccc1Cl)c1ccccc1 (stereo unspecified)	L major viab 81
Cc1ccc(-c2csc3ncn(-n4c(C)ccc4C)c(=O)c23)o1	CHOP inhibitor 79
Cc1ccc(C(=O)/C=C2/NC(=O)CS2)cc1	none
CN(C(=O)CSc1cc(C(=O)c2nccn2C)c2ccccc2n1)c1ccccc1	none (no result: Arbovirus inh, PKD1 kinase inh, L major viab)
Cn1c(=S)n(C)c2ccccc21	none
COc1ccccc1Nc1nc(N)nc(CN2CCC(Cc3ccccc3)CC2)n1	none
CCCC(=O)Nc1ccccc1-c1nnn(CC(=O)Nc2ccc(OCC)cc2)n1	CHOP inhibitor 80
CCn1c(SCc2nc3scc(-c4ccccc4)c3c(=O)[nH]2)nnc1-c1cccs1	none
CCOC(=O)Cc1csc(NS(=O)(=O)c2ccc(Cl)cc2)n1	L major viab 50.4
Cc1ccc(NCC(=O)N/N=C/c2c[nH]c3ccccc23)cc1	none
Cc1cc(C)cc(Oc2ccccc2/C=N\O)c1	CHOP inhibitor 73
CCCCCOc1ccc(Br)cc1CSC(=N)N	L major viab 100, CHOP inhibitor 84
COc1cc(/C=C/C(=O)NC(C)CCc2ccccc2)cc(OC)c1OC (stereo unspecified)	Wee1 stabilizer 11 (no result: Rad51 HR inh)
CCOC(=O)c1oc2nc(CC(C)C)c3c(c2c1N)CCCC3	none (no result: Arbovirus inh, PKD1 kinase inh, L major viab)
COc1ccc(N2CCN(C(=O)CSc3nnc4c5cc(C)ccc5n(C)c4n3)CC2)cc1	none
O=C(CSc1nnc(-c2c[nH]c3ccccc23)o1)N(Cc1ccccc1)c1ccc(F)cc1	L major viab 64, CHOP inhibitor 71
CCOC(=O)/C=C1\SCC(=O)N1CC(=O)NC(c1ccccc1)c1ccccc1	L major viab 77
CCn1c(=O)[nH]c2cc(C(=O)Nc3cc(C)cc(C)c3)ccc2c1=O	CHOP inhibitor 89
O=C(Nc1ccccc1)C1=C[C@@H](c2csc3ccccc23)C[C@@H](OCc2ccc(CO)cc2)O1	L major viab 58
Cc1cc2nc(C3CCN(CC4COc5ccccc5O4)CC3)[nH]c2cc1C (stereo unspecified)	L major viab 91
O=C(CCN1CCN(c2ccccc2)CC1)N/N=C/c1ccc([N+](=O)[O-])o1	L major viab 98
NNC(=O)c1ccc(COCC(F)(F)F)cc1	none (no result: Arbovirus inh, PKD1 kinase inh, L major viab)
COC(=O)c1ccc(COc2cc(O)c3c(c2)OC(C)(C)CC3=O)cc1	none
CCCCOc1ccc(C(O)(CC)CCN2CCOCC2)cc1 (stereo unspecified)	L major viab 83.3
Cc1ccc(C)c(CN2C(=O)C3(OCCCO3)c3ccccc32)c1	L major viab 57.9
CN1CCN(c2ccc(Cl)cc2NC(=O)c2ccc(S(=O)(=O)N(C)C)cc2)CC1	L major viab 100
CC(=O)Nc1ccc(Nc2ncnc3c2cnn3-c2ccccc2)cc1	none
O=C(NC1CCCC1)C(c1ccsc1)N(Cc1ccco1)C(=O)Cc1cccs1 (stereo unspecified)	L major viab 62
O=C(c1ccc(Cl)nc1)N1CCN(S(=O)(=O)c2ccc(Cl)cc2)CC1	none
O=C(NC1CCCCC1)N1CCC(c2nc3ccc(Cl)cc3[nH]2)CC1	CHOP inhibitor 79
O=C(COC(=O)CC1c2ccccc2CCN1S(=O)(=O)c1ccc(F)cc1)Nc1ccccc1 (stereo unspecified)	none
Cc1oc(-c2ccccc2Cl)nc1CN1CCCN(C(=O)c2ccco2)CC1	none
CS(=O)(=O)N(CC(=O)Nc1ccccc1C(=O)N1CCOCC1)c1ccc(Cl)cc1	none (no result: Arbovirus inh, PKD1 kinase inh, L major viab)
COc1ccc(-n2nnc3c(SCC(=O)Nc4ccccc4F)ncnc32)cc1	none
O=c1c2cc(NC(=S)NC3CC3)ccc2nc2n1CCCCC2	none
Cc1ccsc1C(=O)N1CCCC(C(=O)c2cc(F)ccc2F)C1 (stereo unspecified)	none (no result: Rad51 HR inh)
Cn1c(=O)c([N+](=O)[O-])c(-n2cnc3ccccc32)c2ccccc21	CHOP inhibitor 74 (no result: Arbovirus inh, PKD1 kinase inh, L major viab, Rad51 HR inh)
COc1nccc(C(F)(F)F)c1C(=O)NC(=O)Nc1ccccc1	none (no result: Arbovirus inh, PKD1 kinase inh, L major viab)
O=C(CSc1ccc2c(c1)OCCO2)Nc1ccc(Br)cc1	L major viab 67

High-throughput results (PubChem)
